In ChEMBL document CHEMBL3997766, “Synthesis and pre-clinical studies of new amino-acid ester thiazolide prodrugs” (Eur J Med Chem, 2017):

Key:
Canis familiaris [1] = test: Toxicity in Beagle dog administered orally as gelatin capsule once daily for 28 days; set-up: species or system Canis lupus familiaris; settings: in vivo, po, 672 h
Method in brief: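 Sub-acute study in Beagle dogs: 5, 15 or 25 mg/kg/day given orally in a single gelatin capsule once a day for 28 consecutive days to assess systemic exposure and toxicity, with NOAEL determination.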

Canis familiaris [2] = test: Toxicity in Beagle dog assessed as decrease in cholesterol level at 25 mg/kg, po administered as gelatin capsule once daily for 28 days followed by two weeks of recovery period; type: organism-based, Canis lupus familiaris; settings: in vivo, 672 h
Method in brief: (§1)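 Sub-acute study in Beagle dogs dosed orally by gelatin capsule at 5, 15 and 25 mg/kg once a day for 28 consecutive days.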

Rattus norvegicus [3] = test: Toxicity in Sprague-Dawley rat assessed as increase in liver to body weight ratio at 75 mg/kg administered as oral gavage qd for 28 consecutive days measured on day 29; type: organism-based; settings: in vivo
Method in brief: (§2)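 Sub-acute study in Sprague-Dawley rats dosed orally with a suspension at 10, 30 and 75 mg/kg once daily for 28 consecutive days. Four groups of up to 30 rats each (15M/15F).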

Rattus norvegicus [4] = test: Cmax in Sprague-Dawley rat assessed as Tizoxanide level in plasma at 6 mg/kg, iv administered as single dose; type: ADME, organism-based; set-up: dose 6 mg/kg, route intravenous; settings: in vivo
Method in brief: (§3)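 Rats in groups of three received one compound as a single oral dose (30 mg/kg) or a single intravenous injection (6 mg/kg), with four compounds studied separately. Serial blood samples were drawn at 5, 10, 15 and 30 min and at 1, 2, 4, 8, 23 and 24 h post-dose. Plasma parent drug and metabolites were quantified and PK parameters were derived.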

Rattus norvegicus [5] = test: Tmax in Sprague-Dawley rat assessed as Tizoxanide level in plasma at 28 mg/kg, po; type: ADME, organism-based; settings: in vivo
Method in brief: (§4)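 Rats in groups of three got a single oral dose (30 mg/kg) or a single intravenous injection (6 mg/kg). Serial blood samples were taken at 5, 10, 15 and 30 min and at 1, 2, 4, 8, 23 and 24 h post-dose for plasma drug and glucuronide levels. Bioavailability came from oral versus intravenous AUC after dose correction to 30 mg/kg.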

Rattus norvegicus [6] = test: Toxicity in Sprague-Dawley rat assessed as eosinophilic cytoplasmic bodies in leukocytes of duodenum at 75 mg/kg administered as oral gavage qd for 28 consecutive days followed by 2 weeks recovery period by microscopic method; type: organism-based; settings: in vivo, 336 h; method in brief: as §2
Rattus norvegicus [7] = test: Toxicity in Sprague-Dawley rat assessed as hemorrhage in stomach at 30 to 75 mg/kg administered as oral gavage qd for 28 consecutive days measured on day 29 by microscopic method; type: organism-based; settings: in vivo
Method in brief: (§5)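 Sub-acute study in Sprague-Dawley rats: 10, 30 or 75 mg/kg given orally once a day for 28 consecutive days as a yellow suspension. There were 4 groups of up to 30 rats each (15M/15F), including a control. Body weight, clinical observations and terminal findings were assessed.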

Canis familiaris [8] = test: Toxicity in Beagle dog assessed as decrease in cholesterol level up to 25 mg/kg, po administered as gelatin capsule once daily for 28 days measured on day 29; type: organism-based, Canis lupus familiaris; settings: in vivo, 672 h; method in brief: as §1
Canis familiaris [9] = test: Drug metabolism in Beagle dog assessed as tizoxanide-glucuronide level in plasma administered orally as gelatin capsule once daily for 28 days measured on day 1 and 29; type: ADME, Canis lupus familiaris; settings: po, 672 h
Method in brief: (§6)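 Beagle dogs received the drug orally in a single gelatin capsule at 5, 15 or 25 mg/kg once daily for 28 consecutive days in a sub-acute toxicity study assessing systemic exposure.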

Rattus norvegicus [10] = test: AUC (0 to t) in Sprague-Dawley rat assessed as Tizoxanide level in plasma at 6 mg/kg, iv administered as single dose; type: ADME, organism-based; settings: in vivo
Method in brief: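 Plasma tizoxanide and tizoxanide glucuronide were measured and PK parameters derived. AUCs were dose-corrected to 30 mg/kg for bioavailability.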

Rattus norvegicus [11] = test: Toxicity in Sprague-Dawley rat at 10 to 75 mg/kg administered as oral gavage qd for 28 consecutive days by ophthalmoscopic method; type: organism-based; settings: in vivo; method in brief: as §5
Canis familiaris [12] = test: Toxicity in Beagle dog assessed as emesis at 25 mg/kg, po administered as gelatin capsule once daily for 28 days measured on day 29; type: organism-based, Canis lupus familiaris; settings: in vivo, 672 h; method in brief: as §1
Rattus norvegicus [13] = test: Toxicity in Sprague-Dawley rat assessed as eosinophilic cytoplasmic bodies in epithelial cells of stomach at 10 to 75 mg/kg administered as oral gavage qd for 28 consecutive days measured on day 29 by microscopic method; type: organism-based; settings: in vivo; method in brief: as §5
Canis familiaris [14] = test: Toxicity in Beagle dog up to 25 mg/kg, po administered as gelatin capsule once daily for 28 days measured on day 29 followed by two weeks of recovery period; type: organism-based, Canis lupus familiaris; settings: in vivo, 672 h; method in brief: as §1
Rattus norvegicus [15] = test: Toxicity in Sprague-Dawley rat administered via oral gavage qd for 28 consecutive days; settings: in vivo; method in brief: as §5
Canis familiaris [16] = test: Toxicity in Beagle dog assessed as gross necropsy up to 25 mg/kg, po administered as gelatin capsule once daily for 28 days followed by two weeks of recovery period; type: organism-based, Canis lupus familiaris; settings: in vivo, 672 h; method in brief: as §1
Rattus norvegicus [17] = test: Toxicity in Sprague-Dawley rat assessed as eosinophilic cytoplasmic bodies in epithelial cells of stomach at 10 to 75 mg/kg administered as oral gavage qd for 28 consecutive days followed by 2 weeks recovery period by microscopic method; type: organism-based; settings: in vivo, 336 h; method in brief: as §2
Plasma = test: Prodrug activation in Sprague-Dawley rat assessed as tizoxanide formation in plasma at 6.3 mg/kg, iv administered as single dose measured after 5 mins; type: organism-based; settings: in vivo; method in brief: as §4
Canis familiaris [18] = test: Toxicity in Beagle dog at 5 to 75 mg/kg, po administered as gelatin capsule qd for 28 consecutive days; type: organism-based, Canis lupus familiaris; settings: in vivo
Rattus norvegicus [19] = test: Toxicity in Sprague-Dawley rat assessed as eosinophilic cytoplasmic bodies in leukocytes of duodenum at 75 mg/kg administered as oral gavage qd for 28 consecutive days measured on day 29 by microscopic method; type: organism-based; settings: in vivo; method in brief: as §2
Rattus norvegicus [20] = test: Toxicity in Sprague-Dawley rat assessed as mucosal hyperplasia in duodenum at 75 mg/kg administered as oral gavage qd for 28 consecutive days followed by 2 weeks recovery period by microscopic method; type: organism-based; settings: in vivo, 336 h
Method in brief: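 Sub-acute oral toxicity study in Sprague-Dawley rats. The drug was given once daily for 28 consecutive days at 10, 30 or 75 mg/kg, formulated as a suspension. There were 4 groups of up to 30 rats each (15 male, 15 female). The study evaluated systemic exposure to the drug.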

Rattus norvegicus [21] = test: Toxicity in Sprague-Dawley rat assessed as decrease in urine specific gravity at 30 to 75 mg/kg administered as oral gavage qd for 28 consecutive days followed by 2 weeks recovery period measured on day 43; type: organism-based; settings: in vivo, 336 h; method in brief: as §2
Canis familiaris [22] = test: Drug metabolism in Beagle dog assessed as tizoxanide level in plasma administered orally as gelatin capsule once daily for 28 days measured on day 1 and 29; type: ADME, Canis lupus familiaris; settings: po, 672 h; method in brief: as §6
Canis familiaris [23] = test: Toxicity in Beagle dog assessed as thickened duodenum up to 25 mg/kg, po administered as gelatin capsule once daily for 28 days measured on day 29; type: organism-based, Canis lupus familiaris; settings: in vivo, 672 h; method in brief: as §1
Rattus norvegicus [24] = test: Neurotoxicity in Sprague-Dawley rat assessed as decrease in pain response at 1000 mg/kg administered as single dose via oral gavage after 4 to 24 hrs; type: toxicity, organism-based; settings: in vivo
Method in brief: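 Three groups of 10 rats (5M/5F) received a single dose by oral gavage of 100, 300 or 1000 mg/kg, and an untreated group served as control. Clinical signs of CNS effects were recorded at 4 and 24 h after treatment.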

Rattus norvegicus [25] = test: Cmax in Sprague-Dawley rat assessed as Tizoxanide-glucuronide level in plasma at 6 mg/kg, iv administered as single dose; type: ADME, organism-based; set-up: dose 6 mg/kg, route intravenous; settings: in vivo; method in brief: as §3
Rattus norvegicus [26] = test: Toxicity in Sprague-Dawley rat assessed as epithelial hyperplasia in stomach at 30 to 75 mg/kg administered as oral gavage qd for 28 consecutive days measured on day 29 by microscopic method; type: organism-based; settings: in vivo; method in brief: as §5

What does the source list for `CC(C)(C)[C@H](N)C(=O)Oc1ccccc1C(=O)Nc1ncc([N+](=O)[O-])s1.Cl`?
NOAEL (Canis familiaris [1]): 25 mg/kg/day; Activity (Canis familiaris [2]): Non-Toxic; Activity (Rattus norvegicus [3]): Toxic; Cmax (Rattus norvegicus [4]): 12800 ng/mL; Tmax (Rattus norvegicus [5]): 5 to 15 min; Activity (Rattus norvegicus [6]): Non-Toxic; Activity (Rattus norvegicus [7]): Toxic; Activity (Canis familiaris [8]): Toxic; Drug metabolism (Canis familiaris [9]): Dose-dependent effect; AUCt (Rattus norvegicus [10]): 5210 ng·h/mL; Activity (Rattus norvegicus [11]): Non-Toxic; Activity (Canis familiaris [12]): Toxic; Activity (Rattus norvegicus [13]): Toxic; Activity (Canis familiaris [14]): Non-Toxic; NOAEL (Rattus norvegicus [15]): 10 mg/kg; Activity (Canis familiaris [16]): Non-Toxic; Activity (Rattus norvegicus [17]): Non-Toxic; Drug metabolism (Plasma): Metabolite_Detected; Activity (Canis familiaris [18]): Non-Toxic; Activity (Rattus norvegicus [19]): Toxic; Activity (Rattus norvegicus [20]): Non-Toxic; Activity (Rattus norvegicus [21]): Toxic; Drug metabolism (Canis familiaris [22]): Dose-dependent effect; Activity (Canis familiaris [23]): Non-Toxic; Activity (Rattus norvegicus [24]): Toxic; Cmax (Rattus norvegicus [25]): 7890 ng/mL; Activity (Rattus norvegicus [26]): Toxic
